Active and inactive are the calls of the source. No cut-off for these calls is given here.
Tests used:
[1] = tested on: SGC-7901; assay: Induction of apoptosis in human SGC-7901 cells assessed as upregulation of Bak at 20 to 60 nM incubated for 48 hrs by Western blot analysis; type: functional, cell-based; details: dose 20-60 nM
How it was run: (§1)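 Cells grown in RPMI-1640 with 10% FBS, penicillin/streptomycin at 37 °C, 5% CO2. Exposure to 20, 40 or 60 nM for 48 h alongside DMSO control. Lysates denatured, resolved by SDS-PAGE, transferred to PVDF, blocked, then probed with primary and secondary antibodies.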

[2] = tested on: MGC-803; assay: Induction of apoptosis in human MGC-803 cells assessed as downregulation of XIAP at 20 to 60 nM incubated for 48 hrs by Western blot analysis; type: functional, cell-based; details: dose 20-60 nM
How it was run: (§2)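 Western blot on MGC-803 and SGC-7901 cells given 20, 40 and 60 nM compound or DMSO for 48 h. Denatured lysates were run on SDS-PAGE and transferred to PVDF, then probed with primary and secondary antibodies to detect apoptosis-related proteins.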

[3] = tested on: MGC-803; assay: Induction of apoptosis in human MGC-803 cells assessed as downregulation of Mcl-1 at 20 to 60 nM incubated for 48 hrs by Western blot analysis; type: functional, cell-based; details: dose 20-60 nM; how it was run: as §2
[4] = tested on: MGC-803; assay: Activation of Hippo signaling pathway in human […] cells assessed as decrease in c-MYC expression incubated for 48 hrs by Western blot analysis; type: cell-based; details: filed as activator, dose 20-60 nM
How it was run: (§3)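 Western blot on gastric cancer cells exposed to compound or DMSO at 20, 40 and 60 nM for 48 h. Cells were lysed, then the denatured lysates were separated by SDS-PAGE and transferred to PVDF. Membranes were blocked and probed with primary and then secondary antibodies. Hippo pathway proteins were detected.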

[5] = tested on: SGC-7901; assay: Activation of Hippo signaling pathway in human SGC-7901 cells assessed as increase in MST1/2 phosphorylation at 20 to 60 nM incubated for 48 hrs by Western blot analysis; type: cell-based; details: filed as activator, dose 20-60 nM; how it was run: as §3
[6] = tested on: SGC-7901; assay: Induction of apoptosis in human SGC-7901 cells assessed as downregulation of Bcl-xl at 20 to 60 nM incubated for 48 hrs by Western blot analysis; type: functional, cell-based; details: dose 20-60 nM; how it was run: as §2
[7] = tested on: SGC-7901; assay: Antiproliferative activity against human SGC-7901 cells assessed as reduction in cell viability incubated for 48 hrs by MTT assay; type: functional, cell-based; details: SGC-7901, 48 h
How it was run: (§4)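 MTT assay. 5,000 cells per well in RPMI-1640 with 10% FBS and penicillin/streptomycin at 37 °C, 5% CO2. Compound added 24 h after seeding and left for 48 h. MTT was then added for 4 h at 37 °C, formazan dissolved in DMSO and absorbance read at 490 nm. IC50 calculated from three independent experiments.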

[8] = tested on: MGC-803; assay: Activation of Hippo signaling pathway in human […] cells assessed as increase in MST1/2 phosphorylation at 20 to 60 nM incubated for 48 hrs by Western blot analysis; type: cell-based; details: filed as activator, dose 20-60 nM; how it was run: as §3
[9] = tested on: SGC-7901; assay: Induction of apoptosis in human SGC-7901 cells assessed as downregulation of XIAP at 20 to 60 nM incubated for 48 hrs by Western blot analysis; type: functional, cell-based; details: dose 20-60 nM; how it was run: as §2
[10] = tested on: SGC-7901; assay: Induction of apoptosis in human SGC-7901 cells assessed as increase in PARP cleavage at 20 to 60 nM incubated for 48 hrs by Western blot analysis; type: functional, cell-based; details: dose 20-60 nM; how it was run: as §1
[11] = tested on: MGC-803; assay: Activation of Hippo signaling pathway in human […] cells assessed as downregulation of TEAD at 20 to 60 nM incubated for 48 hrs by Western blot analysis; type: cell-based; details: filed as activator, dose 20-60 nM; how it was run: as §3
[12] = tested on: MGC-803; assay: Induction of apoptosis in human MGC-803 cells assessed as fragmentation of cells at 20 to 60 nM; type: functional, cell-based; details: dose 20-60 nM
[13] = tested on: SGC-7901; assay: Induction of cell cycle arrest in human SGC-7901 cells assessed as upregulation of Histone-H3 Ser10 at 20 to 60 nM incubated for 48 hrs by Western blot analysis; type: functional, cell-based; details: dose 20-60 nM; how it was run: as §1
[14] = tested on: SGC-7901; assay: Induction of apoptosis in human SGC-7901 cells assessed as upregulation of Noxa at 20 to 60 nM incubated for 48 hrs by Western blot analysis; type: functional, cell-based; details: dose 20-60 nM; how it was run: as §1
[15] = tested on: MGC-803; assay: Inhibition of colony formation in human MGC-803 cells at 20 to 60 nM incubated for 7 days by crystal violet staining based assay; type: functional, cell-based; details: dose 20-60 nM, time 7.0 day
How it was run: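 Cells maintained in RPMI-1640 with 10% FBS at 37 °C, 5% CO2; incubated with 20, 40 and 60 nM for 7 days before colony counting.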

[16] = tested on: SGC-7901; assay: Induction of cell cycle arrest in human SGC-7901 cells assessed as downregulation of CDK1 at 20 to 60 nM incubated for 48 hrs by Western blot analysis; type: functional, cell-based; details: dose 20-60 nM; how it was run: as §1
[17] = tested on: SGC-7901; assay: Activation of Hippo signaling pathway in human SGC-7901 cells assessed as increase in LATS phosphorylation at 20 to 60 nM incubated for 48 hrs by Western blot analysis; type: cell-based; details: filed as activator, dose 20-60 nM; how it was run: as §3
[18] = tested on: MGC-803; assay: Induction of cell cycle arrest in human MGC-803 cells assessed as downregulation of Cyclin B1 at 20 to 60 nM incubated for 48 hrs by Western blot analysis; type: functional, cell-based; details: dose 20-60 nM; how it was run: as §1
[19] = tested on: MGC-803; assay: Induction of cell cycle arrest in human MGC-803 cells assessed as downregulation of CDK1 at 20 to 60 nM incubated for 48 hrs by Western blot analysis; type: functional, cell-based; details: dose 20-60 nM; how it was run: as §1
[20] = tested on: MGC-803; assay: Displacement of EBI from beta-tubulin in human MGC-803 cells assessed as reduction in tubulin adduct formation incubated for 2 hrs followed by EBI addition and measured after 2 hrs by Western blot analysis; type: cell-based; details: dose 0.25-2.5 µM, time 4.0 hrs
How it was run: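 EBI competition assay. […] EBI was then added at […] as printed for another 2 h. Harvested cells were immunoblotted with anti-β-tubulin antibody to detect β-tubulin and the alkylated β-tubulin adduct.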

[21] = tested on: MGC-803; assay: Inhibition of tubulin polymerization in human MGC-803 cells assessed as increase in multiple nucleus formation at 20 to 60 nmol/L by DAPI staining based microscopic analysis; type: cell-based; details: dose 20-60 nmol/L
How it was run: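 Cells cultured in RPMI-1640 with 10% FBS at 37 °C, 5% CO2, treated 48 h with 20, 40 and 60 nM; stained for β-tubulin (green) and nuclei (blue) and examined by microscopy.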

[22] = tested on: MGC-803; assay: Induction of apoptosis in human MGC-803 cells assessed as upregulation of Bak at 20 to 60 nM incubated for 48 hrs by Western blot analysis; type: functional, cell-based; details: dose 20-60 nM; how it was run: as §2
[23] = tested on: SGC-7901; assay: Induction of apoptosis in human SGC-7901 cells assessed as late apoptotic cells at 60 nM incubated for 48 hrs by annexin V-FITC and PI staining based flow cytometry analysis (reference value: 2.4 %); type: functional
[24] = tested on: GES1; assay: Cytotoxicity against human GES1 cells assessed as reduction in cell viability incubated for 48 hrs by MTT assay; type: functional, cell-based; details: GES1, 48 h; how it was run: as §4
[25] = tested on: SGC-7901; assay: Induction of apoptosis in human SGC-7901 cells assessed as fragmentation of cells at 20 to 60 nM; type: functional, cell-based; details: dose 20-60 nM
How it was run: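 Gastric cancer cells in RPMI-1640/10% FBS at 37 °C, 5% CO2, exposed to 20, 40 and 60 nM for 48 h; nuclear morphology (condensation, fragmentation) inspected after staining.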

[26] = tested on: MGC-803; assay: Induction of apoptosis in human MGC-803 cells assessed as upregulation of DR5 at 20 to 60 nM incubated for 48 hrs by Western blot analysis; type: functional, cell-based; details: dose 20-60 nM; how it was run: as §2
[27] = tested on: MGC-803; assay: Induction of apoptosis in human MGC-803 cells assessed as upregulation of Noxa at 20 to 60 nM incubated for 48 hrs by Western blot analysis; type: functional, cell-based; details: dose 20-60 nM; how it was run: as §2

IC50 [7]: 49 nM
Structure (SMILES): COc1ccc(CN(C(=O)CSc2nc3ccccc3s2)c2cc(OC)c(OC)c(OC)c2)cc1O
Activity [1]: Active
Activity [2]: Active
Activity [3]: Active
Activity [4]: Dose-dependent effect
Activity [5]: Active
Activity [6]: Active
Activity [8]: Active
Activity [9]: Active
Activity [10]: Active
Activity [11]: Active
Activity [12]: Active
Activity [13]: Active
Activity [14]: Active
Activity [15]: Active
Activity [16]: Active
Activity [17]: Active
Activity [18]: Active
Activity [19]: Active
inhibition [20]: Dose-dependent effect
Activity [21]: Active
Activity [22]: Active
Activity [23]: 47.3%
IC50 [24]: 249 nM
Activity [25]: Active
Activity [26]: Active
Activity [27]: Active
